Test results published in ChEMBL document CHEMBL4270612, “Discovery of dual GyrB/ParE inhibitors active against Gram-negative bacteria” (Eur J Med Chem, 2018).

Experiments:
Pseudomonas aeruginosa [1] = assay: Antibacterial activity against Pseudomonas aeruginosa ARC4060 after 24 hrs by broth microdilution method; assay type: functional; conditions: ARC4060, 24 h
Method in brief: (§1)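 Broth microdilution per CLSI. Bacterial suspension adjusted to 1×10^6 CFU/mL in cation-adjusted Mueller–Hinton broth and mixed 1:1 with 2-fold serial compound dilutions. Final DMSO 2.5% v/v. Plates incubated at 35 °C with shaking at 140 rpm for 24 h.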

Pseudomonas aeruginosa [2] = assay: Antibacterial activity against Pseudomonas aeruginosa ARC4063 after 24 hrs by broth microdilution method; assay type: functional; conditions: ARC4063, 24 h
Method in brief: (§2)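 Broth microdilution per CLSI. Bacterial suspension adjusted to 1×10^6 CFU/mL in cation-adjusted Mueller–Hinton broth and mixed 1:1 with 2-fold serial compound dilutions. Plates incubated at 35 °C with shaking at 140 rpm for 24 h.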

Enterobacter cloacae = assay: Antibacterial activity against Enterobacter cloacae ARC3528 after 24 hrs by broth microdilution method; assay type: functional; conditions: ARC3528, 24 h; method in brief: as §1
Acinetobacter baumannii [3] = assay: (§3) Antibacterial activity against Acinetobacter baumannii ARC3495 after 24 hrs by broth microdilution method; assay type: functional; conditions: ARC3495, 24 h; method in brief: as §1
Staphylococcus aureus [4] = assay: Antibacterial activity against methicillin-resistant Staphylococcus aureus USA100 after 24 hrs by broth microdilution method; assay type: functional; conditions: USA100, 24 h
Method in brief: (§4)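 Broth microdilution per CLSI. Bacterial suspensions adjusted to 1×10^6 CFU/mL in cation-adjusted Mueller–Hinton broth, mixed 1:1 with 2-fold serial compound dilutions (final DMSO 2.5% v/v). Incubation 35 °C, 140 rpm, 24 h.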

Acinetobacter baumannii [5] = assay: as §3; assay type: functional; conditions: ARC3495, 24 h; method in brief: as §1; remark: listed apart in the source
Enterococcus faecalis = assay: Antibacterial activity against Enterococcus faecalis ATCC 29212 after 24 hrs by broth microdilution method; assay type: functional; conditions: ATCC 29212, 24 h; method in brief: as §1
DNA gyrase subunit B = DNA gyrase subunit B (Escherichia coli, UniProt P0AES6); assay: Inhibition of Escherichia coli GyrB (1 to 220 residues) expressed in Escherichia coli BL21(DE3)
Klebsiella pneumoniae = assay: Antibacterial activity against Klebsiella pneumoniae ARC1865 after 24 hrs by broth microdilution method; assay type: functional; conditions: ARC1865, 24 h; method in brief: as §1
Acinetobacter baumannii [6] = assay: Antibacterial activity against Acinetobacter baumannii ARC3484 after 24 hrs by broth microdilution method; assay type: functional; conditions: ARC3484, 24 h; method in brief: as §2
Pseudomonas aeruginosa [7] = assay: Antibacterial activity against Pseudomonas aeruginosa ARC3729 after 24 hrs by broth microdilution method; assay type: functional; conditions: ARC3729, 24 h; method in brief: as §1
Streptococcus pneumoniae = assay: Antibacterial activity against Streptococcus pneumoniae ATCC 49619 after 24 hrs by broth microdilution method; assay type: functional; conditions: ATCC 49619, 24 h; method in brief: as §1
Pseudomonas aeruginosa [8] = assay: Antibacterial activity against Pseudomonas aeruginosa PAO1 after 24 hrs by broth microdilution method; assay type: functional; conditions: PAO1, 24 h; method in brief: as §1
Pseudomonas aeruginosa [9] = assay: Antibacterial activity against Pseudomonas aeruginosa ARC3506 after 24 hrs by broth microdilution method; assay type: functional; conditions: ARC3506, 24 h; method in brief: as §1
Pseudomonas aeruginosa [10] = assay: Antibacterial activity against Pseudomonas aeruginosa ARC3916 after 24 hrs by broth microdilution method; assay type: functional; conditions: ARC3916, 24 h; method in brief: as §1
Pseudomonas aeruginosa [11] = assay: Antibacterial activity against Pseudomonas aeruginosa ARC3727 after 24 hrs by broth microdilution method; assay type: functional; conditions: ARC3727, 24 h; method in brief: as §2
Pseudomonas aeruginosa [12] = assay: Antibacterial activity against Pseudomonas aeruginosa ARC3756 after 24 hrs by broth microdilution method; assay type: functional; conditions: ARC3756, 24 h; method in brief: as §2
Acinetobacter baumannii [13] = assay: Antibacterial activity against Acinetobacter baumannii ARC2781 after 24 hrs by broth microdilution method; assay type: functional; conditions: ARC2781, 24 h; method in brief: as §2
Acinetobacter baumannii [14] = assay: Antibacterial activity against Acinetobacter baumannii ARC3485 after 24 hrs by broth microdilution method; assay type: functional; conditions: ARC3485, 24 h; method in brief: as §1
Acinetobacter baumannii [15] = assay: Antibacterial activity against Acinetobacter baumannii ARC2779 after 24 hrs by broth microdilution method; assay type: functional; conditions: ARC2779, 24 h; method in brief: as §1
Pseudomonas aeruginosa [16] = assay: Antibacterial activity against Pseudomonas aeruginosa ARC3504 after 24 hrs by broth microdilution method; assay type: functional; conditions: ARC3504, 24 h; method in brief: as §1
Pseudomonas aeruginosa [17] = assay: Antibacterial activity against Pseudomonas aeruginosa ARC3607 after 24 hrs by broth microdilution method; assay type: functional; conditions: ARC3607, 24 h; method in brief: as §1
Acinetobacter baumannii [18] = assay: Antibacterial activity against Acinetobacter baumannii ARC2780 after 24 hrs by broth microdilution method; assay type: functional; conditions: ARC2780, 24 h; method in brief: as §2
Acinetobacter baumannii [19] = assay: Antibacterial activity against Acinetobacter baumannii ARC2675 after 24 hrs by broth microdilution method; assay type: functional; conditions: ARC2675, 24 h; method in brief: as §2
Acinetobacter baumannii [20] = assay: Antibacterial activity against Acinetobacter baumannii ARC3658 after 24 hrs by broth microdilution method; assay type: functional; conditions: ARC3658, 24 h; method in brief: as §1
Acinetobacter baumannii [21] = assay: Antibacterial activity against Acinetobacter baumannii ARC3515 after 24 hrs by broth microdilution method; assay type: functional; conditions: ARC3515, 24 h; method in brief: as §1
Pseudomonas aeruginosa [22] = assay: Antibacterial activity against Pseudomonas aeruginosa ARC3502 after 24 hrs by broth microdilution method; assay type: functional; conditions: ARC3502, 24 h; method in brief: as §2
Candida albicans = assay: Antifungal activity against Candida albicans ATCC 90028 after 24 hrs by broth microdilution method; assay type: functional; conditions: ATCC 90028, 24 h
Acinetobacter baumannii [23] = assay: Antibacterial activity against Acinetobacter baumannii ARC2728 after 24 hrs by broth microdilution method; assay type: functional; conditions: ARC2728, 24 h; method in brief: as §1
[24] = Thermodynamic solubility of the compound at pH 7.4; assay type: physicochemical; conditions: buffer, BLD = below limit of detection
Acinetobacter baumannii [25] = assay: Antibacterial activity against Acinetobacter baumannii ARC2674 after 24 hrs by broth microdilution method; assay type: functional; conditions: ARC2674, 24 h; method in brief: as §1
Staphylococcus aureus [26] = assay: Antibacterial activity against Staphylococcus aureus ATCC 29213 after 24 hrs in presence of 2% human albumin by broth microdilution method; assay type: functional; conditions: ATCC 29213, 24 h
Acinetobacter baumannii [27] = assay: Antibacterial activity against Acinetobacter baumannii ARC3493 after 24 hrs by broth microdilution method; assay type: functional; conditions: ARC3493, 24 h; method in brief: as §1
Acinetobacter baumannii [28] = assay: Antibacterial activity against Acinetobacter baumannii ARC3882 after 24 hrs by broth microdilution method; assay type: functional; conditions: ARC3882, 24 h; method in brief: as §1
Pseudomonas aeruginosa [29] = assay: Antibacterial activity against Pseudomonas aeruginosa ARC003 after 24 hrs by broth microdilution method; assay type: functional; conditions: ARC003, 24 h; method in brief: as §1
Staphylococcus aureus [30] = assay: Antibacterial activity against methicillin-resistant Staphylococcus aureus FQ-R after 24 hrs by broth microdilution method; assay type: functional; method in brief: as §4
Pseudomonas aeruginosa [31] = assay: Antibacterial activity against Pseudomonas aeruginosa ARC3511 after 24 hrs by broth microdilution method; assay type: functional; conditions: ARC3511, 24 h; method in brief: as §2
Acinetobacter baumannii [32] = assay: Antibacterial activity against Acinetobacter baumannii ARC3513 after 24 hrs by broth microdilution method; assay type: functional; conditions: ARC3513, 24 h; method in brief: as §1
Pseudomonas aeruginosa [33] = assay: Antibacterial activity against Pseudomonas aeruginosa ARC3509 after 24 hrs by broth microdilution method; assay type: functional; conditions: ARC3509, 24 h; method in brief: as §1
Staphylococcus aureus [34] = assay: Antibacterial activity against Staphylococcus aureus ATCC 29213 after 24 hrs by broth microdilution method; assay type: functional; conditions: ATCC 29213, 24 h; method in brief: as §1
Streptococcus pyogenes = assay: Antibacterial activity against Streptococcus pyogenes ARC838 after 24 hrs by broth microdilution method; assay type: functional; conditions: ARC838, 24 h; method in brief: as §2
Escherichia coli = assay: Antibacterial activity against tolC deficient Escherichia coli after 24 hrs by broth microdilution method; assay type: functional
Method in brief: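 Broth microdilution per CLSI guidelines. Inoculum adjusted to 1×10^6 CFU/mL in cation-adjusted Mueller–Hinton broth, added 1:1 to 2-fold serial compound dilutions; final DMSO 2.5% v/v. Plates incubated 35 °C, 140 rpm, 24 h.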

Pseudomonas aeruginosa [35] = assay: Antibacterial activity against Pseudomonas aeruginosa ARC4068 after 24 hrs by broth microdilution method; assay type: functional; conditions: ARC4068, 24 h; method in brief: as §2

CCNC(=O)Nc1cc(-c2nc(C(F)(F)F)cs2)c(-c2cc3ncccc3nc2N2C3CCC2CN(C)C3)cn1
7 nM: IC50 (DNA gyrase subunit B)
16 µg/mL: MIC (Pseudomonas aeruginosa [1]) | MIC (Pseudomonas aeruginosa [2]) | MIC (Pseudomonas aeruginosa [9]) | MIC (Pseudomonas aeruginosa [10]) | MIC (Pseudomonas aeruginosa [12]) | MIC (Pseudomonas aeruginosa [22]) | MIC (Pseudomonas aeruginosa [33]) | MIC (Pseudomonas aeruginosa [35])
2 µg/mL: MIC (Acinetobacter baumannii [3]) | MIC (Acinetobacter baumannii [5]) | MIC (Acinetobacter baumannii [14]) | MIC (Acinetobacter baumannii [15]) | MIC (Acinetobacter baumannii [20]) | MIC (Acinetobacter baumannii [27]) | MIC (Acinetobacter baumannii [28])
0.14 µg/mL: MIC (Escherichia coli)
0.5 µg/mL: MIC (Acinetobacter baumannii [13]) | MIC (Acinetobacter baumannii [18])
32 µg/mL: MIC (Pseudomonas aeruginosa [11]) | MIC (Pseudomonas aeruginosa [16])
4 µg/mL: MIC (Acinetobacter baumannii [6]) | MIC (Acinetobacter baumannii [19]) | MIC (Acinetobacter baumannii [21]) | MIC (Acinetobacter baumannii [25]) | MIC (Pseudomonas aeruginosa [29])
> 64 µg/mL: MIC (Enterobacter cloacae) | MIC (Candida albicans)
1 µg/mL: MIC (Acinetobacter baumannii [23])
64 µg/mL: MIC (Klebsiella pneumoniae) | MIC (Pseudomonas aeruginosa [17])
Bld: Therm_solubility [24]
8 µg/mL: MIC (Pseudomonas aeruginosa [7]) | MIC (Pseudomonas aeruginosa [31]) | MIC (Acinetobacter baumannii [32])
< 0.06 µg/mL: MIC (Staphylococcus aureus [4]) | MIC (Enterococcus faecalis) | MIC (Streptococcus pneumoniae) | MIC (Staphylococcus aureus [26]) | MIC (Staphylococcus aureus [30]) | MIC (Staphylococcus aureus [34]) | MIC (Streptococcus pyogenes)
9.09 µg/mL: MIC (Pseudomonas aeruginosa [8])
